The text below walks through data of ChEMBL document CHEMBL1148984, “Bioactive compounds from the seeds of Punica granatum (pomegranate)” (2004).

For assay [1], the system named is Brain. Kind of assay: Antioxidant activity against lipid peroxidation in Wistar rat brain assessed as inhibition of malondialdehyde release at 12.5 ug/mL by thiobarbituric acid method relative to control. On the set-up: scale not given: the % may be the effect or the level left. In kind it is functional, tissue-based. Put shortly:
(§1)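 Male Wistar rat brain homogenised fresh (10% w/v) in 50 mM phosphate buffer, pH 7.4; protein by Lowry. Aliquots incubated 30 min at 37 °C with compound (final 1.25, 2.5 or 5.0 × 10-5 g/mL) or saline vehicle. Stopped with SDS, then TBA in HCl/acetic acid, boiled 15 min. Chromogen extracted into n-butanol–pyridine (15:1); A532 read against MDA standards.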

Assay [2] has as its system Plasma. Nature of the assay: Antioxidant activity against LDL-susceptible to oxidation in New Zealand White rabbit plasma assessed as increase in conjugated diene formation at 12.5 ug/mL after 30 mins. In kind it is functional, Oryctolagus cuniculus. The procedure, abridged:
(§2)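 LDL in phosphate-buffered KCl dialysis buffer (pH 7.4), dialysed 4 h at 4 °C in the dark and diluted to 0.25 mg LDL/mL (protein by Lowry, BSA standard). Compound (final 1.25, 2.5 or 5.0 × 10-5 g/mL) or saline vehicle preincubated ~30 min at 20 °C. Oxidation started with CuSO4 (final 5.0 µmol/L), 37 °C for 4 h. A234 monitored; conjugated diene increase = (A4h − A0h)/A0h × 100%.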

In assay [3] the test system is Plasma. Nature of the assay: Antioxidant activity against LDL-susceptible to oxidation in New Zealand White rabbit plasma assessed as increase in conjugated diene formation at 50 ug/mL after 30 mins. The class given is functional, Oryctolagus cuniculus. Put shortly:
as §2

Assay [4] has as its system Plasma. Kind of assay: Antioxidant activity against LDL-susceptible to oxidation in New Zealand White rabbit plasma assessed as increase in conjugated diene formation at 25 ug/mL after 30 mins. The class given is functional, Oryctolagus cuniculus. Put shortly: as §2
In assay [5] the test system is Brain. Kind of assay: Antioxidant activity against lipid peroxidation in Wistar rat brain assessed as inhibition of malondialdehyde release at 50 ug/mL by thiobarbituric acid method relative to control. The class given is functional, tissue-based. Also noted: scale not given: the % may be the effect or the level left. The procedure, abridged: as §1
For assay [6], the system named is Brain. Nature of the assay: Antioxidant activity against lipid peroxidation in Wistar rat brain assessed as inhibition of malondialdehyde release at 25 ug/mL by thiobarbituric acid method relative to control. Also noted: scale not given: the % may be the effect or the level left. In kind it is functional, tissue-based. Put shortly: as §1

As for `O=C1O[C@H]([C@@H](O)CO)C(O)=C1O` [ASCORBIC ACID], the Activity in assay [1] was 50.1%; in assay [2], 3.7%.
For `COc1cc(/C=C/CO[C@@H]2O[C@H](CO[C@@H]3OC[C@](O)(CO)[C@H]3O)[C@@H](O)[C@H](O)[C@H]2O)ccc1O`, the Conjugated diene increase in assay [3] is 7.3%. Also, the Activity in assay [1] came out at 28.9%; in assay [4], 10.5%; in assay [5], 35.6%; in assay [2], 15.4%; in assay [6] it was 32.4%.
On to `COc1cc2c(=O)oc3c(OC)c(O)cc4c(=O)oc(c1OC)c2c34`, for which the Conjugated diene increase in assay [3] worked out at 21%. Moreover, the Activity in assay [1] was found to be 18.3%; in assay [4], 27.2%; in assay [5], 31.1%; in assay [2] it was 29.8%; in assay [6], 24.6%.
As for `COc1c(O)cc2c(=O)oc3c(OC)c(O)cc4c(=O)oc1c2c34`, in assay [3], the Conjugated diene increase is listed as 20.4%. Moreover, the Activity in assay [1] was 21.8%; in assay [4] it was 28.9%; in assay [5], 28.1%; in assay [2], 27%; in assay [6], 20.1%.
With `COc1cc(/C=C/CO[C@@H]2O[C@H](CO[C@@H]3OC[C@](O)(CO)[C@H]3O)[C@@H](O)[C@H](O)[C@H]2O)cc(OC)c1O`, the Conjugated diene increase in assay [3] was 12.2%. In addition, the Activity in assay [1] was found to be 26.5%; in assay [4], 14.4%; in assay [5] it was 32.1%; in assay [2] it was 17.6%; in assay [6] it was 29.8%.
